Tested on: MS2 coat protein
Experiment: apparent Kd, MS2 coat protein; higher = weaker binding; RNA-MaP array; FMN 200 µM where present
Summary of the method: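 Each design was made on Illumina sequencing-chip clusters by stalled E. coli RNA polymerase and titrated with SNAP-549-labelled MS2 coat protein from 0.7 or 1.5 nM, doubling to 3 µM, in the absence and then the presence of constant ligand. The buffer was 100 mM Tris-HCl pH 7.5, 80 mM KCl, 4 mM MgCl2, BSA, DTT, yeast tRNA and Tween-20. The apparent Kd is the median of filtered per-cluster fits of binding curves, with green signal normalised to red-channel RNA signal and control-cluster median Fmax.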

[1] = designed as: ON switch for flavin mononucleotide, no ligand
[2] = ligand present: flavin mononucleotide, designed as: ON switch for flavin mononucleotide
[3] = designed as: OFF switch for flavin mononucleotide, no ligand
[4] = ligand present: flavin mononucleotide, designed as: OFF switch for flavin mononucleotide

Row | Sequence | apparent Kd [1] [nM] | apparent Kd [2] [nM] | apparent Kd [3] [nM] | apparent Kd [4] [nM]
1 | GUAGCAUACCGAGGAUAUCUAACGACAAAGUCGACAUGAGGAUCACCCAUGUGGCGAAAGCCUUGGGAGAAGGCGGAAUGCUAC | 16.2 | 12.6 | – | –
2 | GGUGCGUCUGUGAGGAUAUGCUGGUCCUUGGCUCGGCAGAAGGCACAUGAGGAUCACCCAUGUGGUGUCGUGCC | – | – | 18.5 | 34.6
3 | UGGUACUAGGGAGGAUAUCGGAAGAUACAUGAGGAUCACCCAUGUUUAAGAAUGCCGAGAGGCAACUAGAAGGCCCUAGUACCU | 6.64 | 6.13 | – | –
4 | AAGAAGGCAGGAUAUACAAAAUAAAAGAAAAGAAAGAAAGAACAUGAGGAUCACCCAUGUAGAAGGGUCAAGAA | – | – | 59.3 | 66.1
5 | CCUUUUGUAUAAGGAUAUGUAACAAGGUAUAGAUUGGUAGGAUUUGUGCUUACAGAAGGUAUACAUGAGGAUCACCCAUGUCGA | – | – | 23.1 | 59.5
6 | GCCUCAAGUGAAGGAUAUACGAGGCCAAAUACAGUAGAAGGUCACAUGAGGAUCACCCAUGUCCCAAAGGGUGCGCAUGCGCUC | – | – | 40.4 | 210
7 | CGUCCACAUGAGGAUCACCCAUGUGAGGAUAUCGAUGUCCCAGGGCGGGUGCGGGACUCGAGAAGGCGCUAGGU | – | – | 23.3 | 29
8 | CUCAAACAUGAGGAUCACCCAUGUGUUGUCAUGGGAGGAUAUCCCAGUUCGUUGUAGUCGGGAGAAGGCCUAUGUC | 67.4 | 28.6 | – | –
9 | CCCUCAACAUGAGGAUCACCCAUGUAGGAUAUCGCUAUUGUAAUCAUGAAACAUGAUUACAAUAGCGAGAAGGACAUAUGACCC | – | – | 21.5 | 99.6
10 | AGUGACUACGUAGGAUAUUAAUUCAUGGACUACAUGAGGAUCACCCAUGUUUAUUUAACAUCAGCUAAGAAGGACGUGGUCACA | 16.6 | 8.5 | – | –
11 | CGCAACUCAGAUCUUUUUAACAUGAGGAUCACCCAUGUAUUGAGAAGGAGGAAGAAGAGAGAUUCCUAGGAUAUCAGAGUUGCG | – | – | 5.4 | 6.14
12 | AUACAUGAGGAUCACCCAUGUUACAUGGCCUUGAUAGAUUGUAGAAGGAUGUUAUUAUUAAUUUCAUAGGAUAUACUAUUUAGU | – | – | 106 | 83.9
13 | UUGUUACAUGAGGAUCACCCAUGUGAGGAUAUGGUUCAGUACUGUCAUGUCGCGUACUCCAGAAGGCACAUGUU | – | – | 89.7 | 209
14 | GGAUAGGACAGAGGAUAUACGUGCUAGAGAUACUAGCAAAAUUUCCUCACAUGAGGAUCACCCAUGUAGAAGGCUGGCCUAUCG | – | – | 14.1 | 379
15 | UGAUAGCACAGAGGAUAUGCGUAGUGUUAUCACUACAUGAGGAUCACCCAUGUAGAAGGCUGUGCUAUCUAAGUCGGAAACGAC | – | – | 6.33 | 7.44
16 | GUCAGCUCCUGAGGAUAUACAACACUGCUUCGGCAGUGUAUUAAGAUCACAUGAGGAUCACCCAUGUAGAAGGCACGAGCUGAU | – | – | 12.1 | 156
17 | CCGAGGCGAGGAUAUAUGAAGGACACAACAUUUAGGGUAAGACAUGAGGAUCACCCAUGUAGAAGGCGCGACGC | – | – | 63.4 | 55.8
18 | GGCUUAAACACAGGAUAUAGUCUUAGGGCGAGACUAGAAGGGUGAAGUUCUCAUACAUGAGGAUCACCCAUGUCACGGAGGCUA | 45.1 | 169 | – | –
19 | AACAGUACAGGAUAUACAUGAGGAUCACCCAUGUGAGACUUAAGUGGCGUACCACAAAGUAGAAGGGUACUGGA | – | – | 94.7 | 545
20 | GUAGCUAUCGGAGGAUAUUCAUACCGGAAACGGACAUGAGGAUCACCCAUGUGGCGAAAGCAUUGGGAGAAGGCCGAUAGCUAC | 576 | 19.7 | – | –
21 | UUGGACGUCGUAGGAUAUGUAGGAUUUUCCUACAUGAGGAUCACCCAUGUUGACAUGGAAGAAGGACAGAAGGACGAUGUCCAU | 648 | 16.3 | – | –
22 | AAUGCCAACGAAGGAUAUACAAACAUGAGGAUCACCCAUGUGUCUUUCGUGUAACUGGAAUUCGGGUAGAAGGUCGUUGACAUA | – | – | 24.2 | 23.2
23 | GGAAAACAUGAGGAUCACCCAUGUGAGGAUAUCGAUGUCCAACCACCCGUGCGGGACUCGAGAAGGCACUUGGA | – | – | 53.4 | 146

Source: the EternaBench riboswitch data
